Here are results for six molecules from ChEMBL document CHEMBL3421560, “Search for factors affecting antibacterial activity and toxicity of 1,2,4-triazole-ciprofloxacin hybrids” (Eur J Med Chem, 2015).

Experiment [1] can be described thus: Inhibition of Escherichia coli DNA topoisomerase 4 using kDNA as substrate after 1 hr by agarose gel electrophoresis. Put shortly: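 E. coli topoisomerase IV decatenation kit: kDNA (0.5 µg) with 1 U enzyme in supplied buffer plus varying compound levels, 37 °C for 1 h. Stopped as for the gyrase assay, then 1% agarose in TAE, 1.5 h at 80 V, ethidium bromide. IC50 = concentration blocking 50% conversion to decatenated minicircles, by gel densitometry.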

The target of the next experiment is DNA gyrase (Escherichia coli, UniProt P0AES4+P0AES6). Put plainly: Inhibition of Escherichia coli DNA gyrase after 1 hr by agarose gel electrophoresis. In kind it is protein-complex assay.
The test system of a further experiment is Bacillus subtilis. Put plainly: Antimicrobial activity against Bacillus subtilis […] after 18 hrs by broth microdilution method. Type of experiment: functional. A general note: In broth dilution the organism is exposed to a series of concentrations in liquid medium.
The next experiment relates to Bacillus cereus. Put plainly: Antimicrobial activity against Bacillus cereus ATCC 10876 after 18 hrs by broth microdilution method. Type of experiment: functional. Particulars: ATCC 10876, 18 h.
A further experiment relates to HEK293. The experiment is described as follows: Cytotoxicity against HEK293 cells after 72 hrs by MTT assay. The settings on record: Homo sapiens, HEK293, 48 h; in the assay text read “48 hrs” for “72 hrs”. In kind it is cell-based. Put shortly:
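HEK-293 (ATCC CRL-1573) in MEM with 10% FBS plus penicillin/streptomycin, seeded 3 x 10^5 cells/well, 24 h at 37 °C, 5% CO2. Treated with compounds diluted from 50 mg/mL DMSO stock into medium with 2% FBS for 48 h. Viability by MTT formazan readout; EC50 relative to control cells, mean ± SD of three independent experiments.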

In experiment [2] the test system is Staphylococcus aureus. Put plainly: Ratio of MBC for methicillin-susceptible Staphylococcus aureus ATCC 6538 to MIC for methicillin-susceptible Staphylococcus aureus ATCC 6538. In kind it is functional. The essentials: (§1)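 MBC taken as lowest concentration giving >99.9% CFU reduction of the initial inoculum; value is MBC divided by MIC for the same strain.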

For experiment [3], the system named is Staphylococcus aureus. The experiment is described as follows: Ratio of MBC for Staphylococcus aureus Microbank 14001 to MIC for Staphylococcus aureus Microbank 14001. Type of experiment: functional. The essentials:
as §1

Experiment [4] concerns Staphylococcus aureus. The experiment is described as follows: Ratio of MBC for methicillin-susceptible Staphylococcus aureus ATCC 25923 to MIC for methicillin-susceptible Staphylococcus aureus ATCC 25923. Type of experiment: functional. Put shortly: as §1
Another experiment has as its system Proteus mirabilis. The experiment is described as follows: Antimicrobial activity against Proteus mirabilis ATCC 12453 after 18 hrs by broth microdilution method. In kind it is functional. The settings on record: ATCC 12453, 18 h.
Experiment [5] has as its system Staphylococcus epidermidis. The experiment is described as follows: Antimicrobial activity against Staphylococcus epidermidis ATCC 12228 after 18 hrs by broth microdilution method. Type of experiment: functional. Particulars: ATCC 12228, 18 h.
Experiment [6] concerns Staphylococcus aureus. The experiment is described as follows: Antimicrobial activity against Staphylococcus aureus Microbank 14001 after 18 hrs by broth microdilution method. Type of experiment: functional. The settings on record: Microbank 14001, 18 h.
A further experiment deals with Klebsiella pneumoniae. Put plainly: Antimicrobial activity against Klebsiella pneumoniae ATCC 13883 after 18 hrs by broth microdilution method. Type of experiment: functional. Particulars: ATCC 13883, 18 h.
A further experiment relates to Escherichia coli. The experiment is described as follows: Antimicrobial activity against Escherichia coli ATCC 25922 after 18 hrs by broth microdilution method. Type of experiment: functional. The settings on record: ATCC 25922, 18 h.
In experiment [7] the test system is Pseudomonas aeruginosa. The experiment is described as follows: Antimicrobial activity against Pseudomonas aeruginosa ATCC 9027 after 18 hrs by broth microdilution method. Type of experiment: functional. Particulars: ATCC 9027, 18 h.
For the next experiment, the system named is Micrococcus luteus. The experiment is described as follows: Antimicrobial activity against Micrococcus luteus ATCC 10240 after 18 hrs by broth microdilution method. Type of experiment: functional. Particulars: ATCC 10240, 18 h.
Experiment [8] relates to Staphylococcus aureus. Put plainly: Antimicrobial activity against methicillin-susceptible Staphylococcus aureus ATCC 6538 after 18 hrs by broth microdilution method. In kind it is functional. The settings on record: ATCC 6538, 18 h.
Experiment [9] deals with Staphylococcus aureus. The experiment is described as follows: Antimicrobial activity against methicillin-susceptible Staphylococcus aureus ATCC 25923 after 18 hrs by broth microdilution method. Type of experiment: functional. Particulars: ATCC 25923, 18 h.
The subject of experiment [10] is Staphylococcus aureus. The experiment is described as follows: Ratio of vancomycin MIC to compound MIC for Staphylococcus aureus Microbank 14001. In kind it is functional.
Experiment [11] has as its system Pseudomonas aeruginosa. Put plainly: Ratio of ciprofloxacin MIC to compound MIC for Pseudomonas aeruginosa ATCC 9027. In kind it is functional.
Experiment [12] relates to Staphylococcus aureus. The experiment is described as follows: Ratio of ciprofloxacin MIC to compound MIC for methicillin-susceptible Staphylococcus aureus ATCC 6538. In kind it is functional.

In brackets after ≈: the same amount, converted by molar mass.

The IC50 is the concentration that inhibits the measured activity by half. In the case of `O=C(O)c1cn(C2CC2)c2cc(N3CCN(Cn4nc(-c5cccc(O)c5)n(-c5cccc(I)c5)c4=S)CC3)c(F)cc2c1=O`, the 50% inhibitory concentration (IC50) was found to be 78.1 µM in [1] and 9.78 µM on DNA gyrase.
In the same order, the values of `O=C(O)c1cn(C2CC2)c2cc(N3CCN(Cn4nc(-c5cccc(O)c5)n(-c5cc(Cl)cc(Cl)c5)c4=S)CC3)c(F)cc2c1=O` are 78.7 µM and 6.05 µM.
In the same order, the values of `CCCc1nn(CN2CCN(c3cc4c(cc3F)c(=O)c(C(=O)O)cn4C3CC3)CC2)c(=S)n1-c1cccc(I)c1` are 155 µM and 6.28 µM.
What is called MIC is the least concentration at which growth counts as inhibited. High values mean a less susceptible organism, low ones a more susceptible organism. The EC50 is the concentration at which the effect is half-maximal. Read a high EC50 as a need for much substance. In the case of `O=C(O)c1cn(C2CC2)c2cc(N3CCN(Cn4nc(-c5ccccc5O)n(Cc5ccccc5)c4=S)CC3)c(F)cc2c1=O`, the MIC in the experiment on Bacillus subtilis turned out to be 0.048 µM (≈ 0.0301 µg/mL); in the experiment on Bacillus cereus, 0.19 µM (≈ 0.119 µg/mL); in the experiment on Proteus mirabilis, 0.024 µM (≈ 0.015 µg/mL); in [5] it was 0.38 µM (≈ 0.238 µg/mL); with Staphylococcus aureus [6] it was 0.38 µM (≈ 0.238 µg/mL); in the experiment on Klebsiella pneumoniae, 0.096 µM (≈ 0.0602 µg/mL). Moreover, the minimal inhibitory concentration (MIC) against Escherichia coli is 0.006 µM (≈ 0.00376 µg/mL); with Pseudomonas aeruginosa [7], 0.096 µM (≈ 0.0602 µg/mL); with Micrococcus luteus it was 1.56 µM (≈ 0.978 µg/mL); against Staphylococcus aureus [8], 0.19 µM (≈ 0.119 µg/mL); against Staphylococcus aureus [9], 0.38 µM (≈ 0.238 µg/mL). This molecule displayed an EC50 in the experiment with HEK293 of 69.1 µM. For the same molecule, the Ratio result in the experiment with Staphylococcus aureus [2], in the experiment with Staphylococcus aureus [3] and in the experiment on Staphylococcus aureus [4] was “<=4” in each case.
On to `O=C(O)c1cn(C2CC2)c2cc(N3CCN(Cn4nc(-c5ccccc5O)n(Cc5ccc(F)cc5)c4=S)CC3)c(F)cc2c1=O`, for which the MIC in the experiment on Bacillus subtilis is 0.011 µM (≈ 0.00709 µg/mL); against Bacillus cereus, 0.093 µM (≈ 0.06 µg/mL); with Proteus mirabilis, 0.023 µM (≈ 0.0148 µg/mL); in experiment [5], 0.046 µM (≈ 0.0297 µg/mL); in the experiment with Staphylococcus aureus [6], 0.046 µM (≈ 0.0297 µg/mL); in the experiment with Klebsiella pneumoniae, 0.093 µM (≈ 0.06 µg/mL). The MIC against Escherichia coli came to 0.011 µM (≈ 0.00709 µg/mL); against Pseudomonas aeruginosa [7], 0.046 µM (≈ 0.0297 µg/mL); with Micrococcus luteus it was 0.76 µM (≈ 0.49 µg/mL); in the experiment with Staphylococcus aureus [8] it was 0.19 µM (≈ 0.122 µg/mL); in the experiment with Staphylococcus aureus [9] it was 0.76 µM (≈ 0.49 µg/mL). In addition, the Ratio with Staphylococcus aureus [10] is recorded as 15; with Staphylococcus aureus [2], “<=4”; in the experiment on Staphylococcus aureus [3], “<=4”; in the experiment on Staphylococcus aureus [4], “<=4”.
In the case of `COc1ccc(Cn2c(-c3ccccc3O)nn(CN3CCN(c4cc5c(cc4F)c(=O)c(C(=O)O)cn5C4CC4)CC3)c2=S)cc1`, the MIC was found to be 0.011 µM (≈ 0.00722 µg/mL) with Bacillus subtilis; 0.091 µM (≈ 0.0598 µg/mL) against Bacillus cereus; 0.023 µM (≈ 0.0151 µg/mL) against Proteus mirabilis; 0.046 µM (≈ 0.0302 µg/mL) in experiment [5]; 0.091 µM (≈ 0.0598 µg/mL) in the experiment with Staphylococcus aureus [6]; 0.023 µM (≈ 0.0151 µg/mL) in the experiment with Klebsiella pneumoniae. Besides, the MIC was determined as 0.011 µM (≈ 0.00722 µg/mL) in the experiment on Escherichia coli; 0.023 µM (≈ 0.0151 µg/mL) against Pseudomonas aeruginosa [7]; 1.49 µM (≈ 0.979 µg/mL) against Micrococcus luteus; 0.091 µM (≈ 0.0598 µg/mL) in the experiment with Staphylococcus aureus [8]; 0.36 µM (≈ 0.236 µg/mL) against Staphylococcus aureus [9]. Moreover, in the experiment on HEK293, a half-maximal effect (EC50) was put at 78.7 µM. The Ratio entry is recorded as “<=4” with Staphylococcus aureus [2]; 31 with Pseudomonas aeruginosa [11]; “<=4” in the experiment on Staphylococcus aureus [3]; “<=4” in the experiment with Staphylococcus aureus [4]; 8 with Staphylococcus aureus [12].
